The values below come from ChEMBL document CHEMBL1126766 (J Med Chem, 1993).

Where only a bound is given, the exact number is not on record here.

Common to all, as to type: functional
Test [1] deals with T1, Vanilloid receptor (Rattus norvegicus, UniProt Q9ERZ8+Q9WUD2+O35433). Nature of the test: In vitro effective concentration for Ca++ uptake into dorsal root ganglia neurones in culture. The gist of the method:
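Uptake of 45Ca2+ tracer into cultured dorsal root ganglion neurones, evoked by the applied agonist analogues. Potency is expressed as EC50 in μM, reported ± an error term. Full assay details are held in an earlier paper of the series.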

The target in test [2] is T1, Vanilloid receptor. Nature of the test: In vitro effective concentration for [Ca2+] uptake into dorsal root ganglia neurones in culture.
For another test, the species on record is Mus musculus. The test can be described thus: Effective analgesic dose in mouse tail-flick latency assay.
For a further test, the species on record is Cavia porcellus. The test can be described thus: Effective concentration for guinea pig ileum contraction in an in vitro assay.

Broadly, the EC50 is the concentration that produces a half-maximal response. Consider `COCCOCCOCC(=O)NCCCCCCCCCCC(=O)NCc1ccc(O)c(OC)c1`, for which the EC50 at Vanilloid receptor [1] is over 100 µM.

For `CCCCCCCCCCCCCCCC/N=C(\S)NCc1ccc(O)c(OC)c1`, the EC50 on Vanilloid receptor [1] is over 100 µM.

On Vanilloid receptor [1], `COc1cc(CNC(=O)/C=C/c2ccc([N+](=O)[O-])cc2)ccc1O` yielded an EC50 of 4.58 µM.

The compound `COc1cc(CNC(=O)/C=C/c2cccc(Cl)c2)ccc1O` registered a half-maximal effective concentration (EC50) at Vanilloid receptor [2] of 2.58 µM.

For the compound `CCCCCCCC/C=C/CCCCCCC/N=C(\S)NCc1ccc(O)c(OC)c1`, the EC50 at Vanilloid receptor [1] is over 100 µM.

As for `COc1cc(CNC(=O)/C=C/c2ccc(Cl)cc2Cl)ccc1O`, the 50% effective concentration (EC50) on Vanilloid receptor [2] amounted to 0.62 µM.

As to `COc1cc(CNC(=O)CCc2ccc(N=[N+]=[N-])cc2)ccc1O`, at Vanilloid receptor [1], the half-maximal effective concentration (EC50) was 4.2 µM.

Compound `COc1cc(C/N=C(\S)NC(c2ccccc2)(c2ccccc2)c2ccccc2)ccc1O` had an EC50 on Vanilloid receptor [1] of over 100 µM.

`CCCCCCCCC/N=C(\S)NCc1ccc(O)c(OC)c1` gave a 50% effective concentration (EC50) on Vanilloid receptor [1] of 0.1 µM.

Compound `COCCOCC(=O)NCc1ccc(O)c(OC)c1` came in with a concentration giving a half-maximal response (EC50) on Vanilloid receptor [2] of over 100 µM.

For `COc1cc(CNC(=O)CCc2ccc(O)cc2)ccc1O`, the EC50 on Vanilloid receptor [2] is over 100 µM.

At Vanilloid receptor [2], `COc1cc(CNC(=O)/C=C/c2ccc(C#N)cc2)ccc1O` came in with an EC50 of 26.5 µM.

For the compound `COc1cc(C/N=C(\S)NC(c2ccccc2)c2ccccc2)ccc1O`, at Vanilloid receptor [2], the concentration for a half-maximal effect (EC50) is 0.27 µM.

On Vanilloid receptor [2], `COc1cc(CNC(=O)/C=C/c2ccccc2)ccc1O` returned an EC50 of 11.8 µM.

`COc1cc(CNC(=O)CCl)ccc1O` returned an EC50 on Vanilloid receptor [1] of over 100 µM.

The compound `COc1cc(CNC(=O)/C=C/c2ccc(-c3ccccc3)cc2)ccc1O` registered an EC50 at Vanilloid receptor [2] of 0.24 µM.

By ED50 is commonly meant the midpoint of the dose-response relation. A higher ED50 goes with weaker potency. As for `CCCCC/N=C(\S)NCc1ccc(O)c(OC)c1`, the 50% effective concentration (EC50) at Vanilloid receptor [2] stood at 1.96 µM; in the test listed under Cavia porcellus it was 1.8 µM. The 50% effective dose (ED50) in the test listed under Mus musculus is over 50 µmol/kg.

As to `CCCCCCCC/N=C(\S)NCc1ccc(O)c(OC)c1`, the ED50 in the test listed under Mus musculus came out at 3.2 µmol/kg. Also, the half-maximal effective concentration (EC50) on Vanilloid receptor [1] (read-out: EC50) and in the test listed under Cavia porcellus was 0.06 µM in each case.

As to `COc1cc(CNC(=O)Cc2ccc(Cl)cc2)ccc1O`, the EC50 on Vanilloid receptor [2] was 7.77 µM.

On Vanilloid receptor [2], `COc1cc(CNC(=O)/C=C/c2ccc(Cl)cc2)ccc1O` registered a concentration giving a half-maximal response (EC50) of 1.24 µM.

Regarding `CCCC/N=C(\S)NCc1ccc(O)c(OC)c1`, the concentration for a half-maximal effect (EC50) at Vanilloid receptor [2] is 9.48 µM; in the test listed under Cavia porcellus, 3.4 µM. The compound further yielded an ED50 in the test filed under Mus musculus of over 50 µmol/kg.

As to `COc1cc(CNC(=O)/C=C/c2ccc(N(C)C)cc2)ccc1O`, the EC50 at Vanilloid receptor [2] turned out to be 4.39 µM.

`COc1cc(CNC(=O)/C=C/c2ccc(I)cc2)ccc1O`: on Vanilloid receptor [2], the EC50 turned out to be 0.35 µM.

Consider `CCCCCCCCC(=O)NCc1ccc(O)c(OC)c1` [NONIVAMIDE], for which the half-maximal effective concentration (EC50) at Vanilloid receptor [1] (read-out: EC50) was 0.55 µM.

As for `CCCCCC/N=C(\S)NCc1ccc(O)c(OC)c1`, the EC50 on Vanilloid receptor [2] and in the test listed under Cavia porcellus was 0.18 µM throughout. In the test filed under Mus musculus, this compound registered a 50% effective dose (ED50) of 12.5 µmol/kg.

Compound `COc1cc(CC(=O)NCCc2ccc(Cl)cc2)ccc1O` displayed a 50% effective concentration (EC50) at Vanilloid receptor [2] of 0.66 µM.

For the compound `COCCOCCOCC(=O)NCc1ccc(O)c(OC)c1`, the EC50 on Vanilloid receptor [2] was over 100 µM.

`CCCCCCCC/C=C\CCCCCCCC(=O)NCc1ccc(O)c(OC)c1` [OLVANIL] displayed an EC50 at Vanilloid receptor [1] of 0.17 µM.

Consider `CCCCCCCCCCCCCCCCCC(=O)NCc1ccc(O)c(OC)c1`, for which the half-maximal effective concentration (EC50) at Vanilloid receptor [1] is over 100 µM.

As for `CCCCCCCC/C=C/CCCCCCCC(=O)NCc1ccc(O)c(OC)c1`, the EC50 on Vanilloid receptor [1] was found to be 0.36 µM.

`CCCCCCCCCC/N=C(\S)NCc1ccc(O)c(OC)c1` registered an EC50 on Vanilloid receptor [1] of 0.11 µM.

As for `COc1cc(CNC(=O)CCCCCCCCCCC(=O)O)ccc1O`, the EC50 at Vanilloid receptor [1] was over 100 µM.

`COc1cc(C/N=C(\S)NC2[C@H]3C[C@@H]4C[C@@H](C[C@H]2C4)C3)ccc1O` (stereo partly drawn) returned an EC50 at Vanilloid receptor [2] of 1.08 µM.

Consider `COc1cc(CNC(=O)/C=C\c2ccc(Cl)cc2)ccc1O`, for which the EC50 at Vanilloid receptor [2] came to 50.1 µM.

The compound `COc1cc(CNC(=O)CCCCCN)ccc1O.O=C(O)C(F)(F)F` registered an EC50 on Vanilloid receptor [2] of over 100 µM.

Turning to `COc1cc(C/N=C(/N)S)ccc1O`, the concentration for a half-maximal effect (EC50) on Vanilloid receptor [2] was over 100 µM.

On Vanilloid receptor [2], `COc1cc(CNC(=O)CCCCCNC(=O)OC(C)(C)C)ccc1O` showed a concentration for a half-maximal effect (EC50) of 79.8 µM.

In the case of `CCCCCCC/N=C(\S)NCc1ccc(O)c(OC)c1`, it took a dose of 15 µmol/kg to reach the 50% effect level in the test listed under Mus musculus (ED50). Besides, the values for the EC50 at Vanilloid receptor [1] and in the test filed under Cavia porcellus were 0.29 µM and 0.1 µM, respectively.

On Vanilloid receptor [2], `COc1cc(CNC(=O)CCCCCCC(C)C)ccc1O` [DIHYDROCAPSAICIN] had a half-maximal effective concentration (EC50) of 0.19 µM.

Consider `COc1cc(CNC(=O)CCc2ccc(Cl)cc2)ccc1O`, for which, at Vanilloid receptor [2], the EC50 came out at 3.09 µM.

`COc1cc(CNC(=O)CBr)ccc1O` yielded an EC50 on Vanilloid receptor [1] of over 100 µM.

The compound `CCCCCCCCCCCC/N=C(\S)NCc1ccc(O)c(OC)c1` came in with a concentration giving a half-maximal response (EC50) at Vanilloid receptor [1] of 0.16 µM.

In turn, `COc1cc(CNC(=O)/C=C/c2ccc(NC=O)cc2)ccc1O` had a 50% effective concentration (EC50) on Vanilloid receptor [2] of 1000 µM.

For `CCCCCCCCCCCCCCCCCC/N=C(\S)NCc1ccc(O)c(OC)c1`, at Vanilloid receptor [1], the EC50 is 8.1 µM.

Regarding `COc1cc(CNC(=O)CCc2ccccc2)ccc1O`, at Vanilloid receptor [2], the EC50 turned out to be 45.26 µM.

Consider `COc1cc(CNC(=O)C#Cc2ccc(Cl)cc2)ccc1O`, for which the concentration for a half-maximal effect (EC50) at Vanilloid receptor [2] stood at 4.1 µM.

With `COc1cc(CNC(=O)CCc2ccc([N+](=O)[O-])cc2)ccc1O`, at Vanilloid receptor [2], the EC50 was 21 µM.

In the test filed under Mus musculus, `COc1cc(CNC(=O)CCCC/C=C/C(C)C)ccc1O` [CAPSAICIN] showed a 50% effective dose (ED50) of 15 µmol/kg.
